We go through 18 compounds from ChEMBL document CHEMBL1148030, “Substituted 6-amino-4H-[1,2]dithiolo[4,3-b]pyrrol-5-ones: synthesis, structure-activity relationships, and cytotoxic activity on selected human cancer cell lines” (Bioorg Med Chem, 2007).

The source made the active and inactive calls. The calls are words filed in the database; no cut-off is given here.

The nature of data set [1]: AUC (0 to 480 mins) in mouse at 38.2 umol/kg, ip. Conditions: plasma.
In data set [2] the test system is Endothelial cell. The data set can be described thus: Induction of apoptosis in human endothelial cells by annexin V apoptosis assay. Type of data set: functional, cell-based.
Data set [3] is described as follows: Cytotoxicity against human LCC6 cells after 48 hrs by MTT assay. Type of data set: functional, cell-based. Conditions: LCC-6, 48 h.
The subject of data set [4] is NCI-H460. The data set can be described thus: Induction of apoptosis in human H460 cells by annexin V apoptosis assay. Type of data set: functional, cell-based.
The test system of data set [5] is NCI-H460. Briefly: Cytotoxicity against human H460 cells after 48 hrs by MTT assay. Conditions: NCI-H460, 48 h. Type of data set: functional, cell-based.
The subject of data set [6] is LCC6. Briefly: Induction of apoptosis in human LCC6 cells by annexin V apoptosis assay. Type of data set: functional, cell-based.
Data set [7] in a line: Half life in mouse at 38.2 umol/kg, ip. As to conditions: in vivo.
The nature of data set [8]: Plasma clearance in mouse at 38.2 umol/kg, ip.
Data set [9] in a line: Tmax in mouse at 38.2 umol/kg, ip. As to conditions: in vivo.
The nature of data set [10]: Cmax in mouse at 38.2 umol/kg, ip within 30 mins. Conditions: in vivo.
Data set [11] can be described thus: Cmax in mouse at 36.8 umol/kg, ip within 30 mins. Conditions: in vivo.
A short description of data set [12]: Plasma clearance in mouse at 36.8 umol/kg, ip.
Data set [13] can be described thus: AUC (0 to 480 mins) in mouse at 36.8 umol/kg, ip. As to conditions: plasma.
Data set [14] is described as follows: Half life in mouse at 36.8 umol/kg, ip. Conditions: in vivo.
Data set [15] in a line: Inhibition of tumor growth in human SK-MEL-28V+ cells xenografted in mouse at 20 mg/kg, ip administered every altenative day for 24 days. The data set is classed as functional. Conditions: 576 h, route intraperitoneal. In short, it runs like this:
(§1)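 SK-MEL-28 V+ cells (engineered to overexpress VEGF) of over 95% viability were used to grow primary tumours in mice. These tumours were cut into 1 mm³ explants and implanted subcutaneously. Once tumours were palpable, mice were randomized and dosed intraperitoneally for 24 days: daily at 5 or 10 mg/kg, or every second day at 20 mg/kg. Tumours were measured by caliper every 2–5 days. Body weight and histology were assessed for toxicity.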

Data set [16] has as its system SK-MEL-28. Briefly: Antitumor activity against VEGF expressing human SK-MEL-28 cells xenografted in mouse assessed as loss of body weight at 5 to 10 mg/kg, ip after 24 days. Type of data set: functional, organism-based. In short, it runs like this:
as §1

Data set [17] in a line: Tmax in mouse at 36.8 umol/kg, ip. Conditions: in vivo.
Data set [18] concerns Mus musculus. The data set can be described thus: Toxicity in VEGF expressing human SK-MEL-28 cells xenografted in mouse assessed as effect on histological indications at 5 to 10 mg/kg, ip daily for 24 days. Conditions: in vivo.
In data set [19] the test system is SK-MEL-28. Briefly: Inhibition of tumor growth in VEGF expressing human SK-MEL-28 cells xenografted in mouse at 10 mg/kg, ip administered every altenative day for 24 days. Type of data set: functional. Conditions: SK-MEL-28, ip, 576 h, route intraperitoneal.

For `COc1ccc(-n2c3cssc-3c(NC(=O)c3cc(O)c(C(C)C)c(O)c3)c2=O)c(OC)c1`, in data set [1], the AUC(0-t) at 8 h was 102 µM·h. Besides, the result in data set [2], in data set [4] and in data set [6] was Active. In addition, the half-maximal inhibitory concentration (IC50) was 70 nM in [3] and 72 nM in data set [5]. Moreover, the half-life in data set [7] was determined as 1.57 h. The compound also had a clearance in data set [8] of 6.3 mL/min/kg. In data set [9], the Tmax was 3 min. The concentration in data set [10] peaked (Cmax) at 106 µM.
Consider `COc1ccc(-n2c3cssc-3c(NC(=O)c3cc(F)cc(F)c3)c2=O)c(OC)c1`, for which the outcome in [2], in [4] and in data set [6] was Active. Further, the IC50 was found to be 349 nM in data set [3] and 11 nM in data set [5].
Take `COc1ccc(C(=O)Nc2c3sscc-3n(-c3ccc(OC)cc3OC)c2=O)c(OC)c1`: the outcome in [2], in data set [4] and in [6] was Active. The half-maximal inhibitory concentration (IC50) stood at 251 nM in data set [3] and 11 nM in [5].
For the compound `CCCCC(C)C(=O)Nc1c2sscc-2[nH]c1=O` (stereo not drawn), the result in data set [2], in data set [4] and in data set [6] was Active. Further, the 50% inhibitory concentration (IC50) in data set [3] and in [5] was 200 nM in each case.
On to `CC(=O)Nc1c2sscc-2n(Cc2ccccc2)c1=O`, for which the outcome in [2], in [4] and in [6] was Active. The compound also gave an IC50 in data set [5] of 900 nM.
With `COc1ccc(-n2c3cssc-3c(NC(=O)c3ccco3)c2=O)c(OC)c1`, the result in [2], in data set [4] and in data set [6] was Active. The 50% inhibitory concentration (IC50) in data set [3] was determined as 28 nM; in data set [5], 50 nM.
With `O=C(Nc1c2sscc-2n(Cc2ccccc2)c1=O)c1cc(C(F)(F)F)cc(C(F)(F)F)c1`, the outcome in data set [2], in data set [4] and in [6] was Active. Further, the results for the IC50 in data set [3] and in data set [5] were 1180 nM and 706 nM, respectively.
Consider `COc1ccc(-n2c3cssc-3c(NC(=O)c3cc(C(F)(F)F)cc(C(F)(F)F)c3)c2=O)c(OC)c1`, for which the outcome in [2], in [4], in [6] and in data set [16] was Active. The Cmax in data set [11] amounted to 57 µM. The same compound had a clearance in data set [12] of 2.9 mL/min/kg. The compound also showed an AUC(0-t) at 8 h in data set [13] of 210 µM·h. In addition, the IC50 worked out at 160 nM in data set [3] and 130 nM in data set [5]. The compound also gave a half-life in [14] of 2.67 h. This compound also showed an inhibition in vivo at 20 mg/kg in data set [15] of 58%. In addition, the time of peak concentration (Tmax) in data set [17] is 0.5 h. Further, in data set [18], the outcome was Active.
For `CC(=O)Nc1c2sscc-2n(-c2ccc(C)cc2)c1=O`, the result in data set [2], in data set [4] and in [6] was Active. The results for the concentration for half-maximal inhibition (IC50) in [3] and in data set [5] were 220 nM and 44 nM, respectively.
In the case of `COc1ccc(-n2c3cssc-3c(NC(C)=O)c2=O)c(OC)c1`, the outcome in data set [2], in data set [4] and in data set [6] was Active. For the same compound, the IC50 in data set [3] was found to be 190 nM; in data set [5], 30 nM.
In the case of `COc1ccc(-n2c3cssc-3c(NC(=O)c3cccs3)c2=O)c(OC)c1`, the outcome in data set [2], in data set [4] and in data set [6] was Active. Moreover, the IC50 stood at 210 nM in data set [3] and 8 nM in data set [5].
Consider `COc1ccc(-n2c3cssc-3c(NC(C)=O)c2=O)cc1`, for which the result in data set [2], in data set [4] and in data set [6] was Active. Further, the IC50 was 220 nM in data set [3] and 53 nM in data set [5].
As to `COc1ccc(-n2c3cssc-3c(NC(=O)C(F)(F)F)c2=O)c(OC)c1`, the outcome in [2], in [4] and in data set [6] was Active. The half-inhibitory concentration (IC50) is 60 nM in [3] and 170 nM in [5].
Consider `COc1ccc(-n2c3cssc-3c(NC(=O)C(F)(F)F)c2=O)cc1`, for which the outcome in [2], in [4] and in [6] was Active. Further, the values for the IC50 in [3] and in data set [5] were 220 nM and 190 nM, respectively.
For `CC(C)c1c(O)cc(C(=O)Nc2c3sscc-3n(Cc3ccccc3)c2=O)cc1O`, the outcome in data set [2], in [4] and in [6] was Active. The IC50 in [3] worked out at 250 nM; in data set [5], 170 nM.
As to `CC(=O)O[C@H]1C(=O)[C@@]2(C)[C@H]([C@H](OC(=O)c3ccccc3)[C@]3(O)C[C@H](OC(=O)[C@H](O)[C@@H](NC(=O)c4ccccc4)c4ccccc4)C(C)=C1C3(C)C)[C@]1(OC(C)=O)CO[C@@H]1C[C@@H]2O` [PACLITAXEL], in data set [19], testing at 10 mg/kg gave an inhibition in vivo of 37%.
Consider `COc1ccc(-n2c3cssc-3c(NC(=O)c3ccc(C(F)(F)F)cc3)c2=O)c(OC)c1`, for which the outcome in data set [2], in [4] and in data set [6] was Active. Moreover, the half-inhibitory concentration (IC50) in data set [3] amounted to 85 nM; in [5], 7 nM.
Turning to `CC(C)c1ccc(-n2c3cssc-3c(NC(=O)c3cc(O)c(C(C)C)c(O)c3)c2=O)cc1`, the outcome in [2], in [4] and in data set [6] was Active. Besides, the IC50 was found to be 40 nM in data set [3] and 150 nM in data set [5].
